FN deposit inh = fibronectin deposition inhibition | AH1F fibroblasts, Alexa488-fibronectin deposition fluorescence, overnight | inhibition, % at 12.6 µM | hit rate 0.086% among 350,000;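 active = mean inhibition across replicates of 30% or more, regardless of how many single replicates reach that level; inconclusive = mean under 30% yet at least half of replicates reach 30%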;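 also: positive control wells lacked labelled fibronectin entirely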
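material = AH1F fibroblast monolayer depositing Alexa488-labelled fibronectin into matrix | amount = 10000 AH1F cells/well | buffer or medium = DMEM plus 2% serum, read in PBS | incubation = 1 h cell adhesion before compound, then overnight fibronectin incubation | detection = fluorescence at 485 nm excitation, 525 nm emission | evaluation = percent inhibition as loss of matrix-bound fibronectin fluorescence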
RAD54 branch = RAD54 (human) branch migration inhibition; Q92698; RAD54 Holliday junction branch migration, FAM/BHQ fluorescence; inhibition, % at 10.4 µM; hit rate 0.14% among 360,000;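 active = mean normalized replicate activity at least 40 and at least half of replicates scoring 40 or more; inconclusive = only one of the two criteria met; inactive = mean below 40 and under half of replicates reaching 40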;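 also: 0% = median of neutral control wells and 100% = median of positive control wells; inhibitors cause a drop in the FAM fluorescence signal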
Target sequence (Q92698 whole entry, looked up): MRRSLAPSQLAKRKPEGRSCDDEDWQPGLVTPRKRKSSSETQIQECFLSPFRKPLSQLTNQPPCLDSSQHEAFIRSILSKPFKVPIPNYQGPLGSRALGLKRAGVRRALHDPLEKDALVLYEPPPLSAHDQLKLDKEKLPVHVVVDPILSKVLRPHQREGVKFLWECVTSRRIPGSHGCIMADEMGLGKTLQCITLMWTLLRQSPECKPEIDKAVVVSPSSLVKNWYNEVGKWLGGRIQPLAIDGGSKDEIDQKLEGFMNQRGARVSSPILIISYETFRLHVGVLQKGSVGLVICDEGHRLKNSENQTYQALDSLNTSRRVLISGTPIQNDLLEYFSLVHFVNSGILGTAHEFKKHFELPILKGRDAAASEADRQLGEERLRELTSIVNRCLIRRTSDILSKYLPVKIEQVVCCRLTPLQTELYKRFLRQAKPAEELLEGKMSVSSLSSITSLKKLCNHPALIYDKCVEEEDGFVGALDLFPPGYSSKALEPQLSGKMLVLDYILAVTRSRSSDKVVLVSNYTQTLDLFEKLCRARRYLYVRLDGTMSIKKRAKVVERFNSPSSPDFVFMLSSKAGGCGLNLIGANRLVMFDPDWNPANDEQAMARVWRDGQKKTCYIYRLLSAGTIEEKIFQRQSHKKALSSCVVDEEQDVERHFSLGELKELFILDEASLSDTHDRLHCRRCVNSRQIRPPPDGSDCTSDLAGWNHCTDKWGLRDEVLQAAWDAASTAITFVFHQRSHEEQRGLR
RAD52 inh = blocks human RAD52 DNA annealing; P43351; recombinant RAD52 DNA annealing, FRET fluorescence; inhibition, % at 18.7 µM; hit rate 0.46% among 360,000;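 active = every replicate showing at least 50% inhibition; inconclusive = mean inhibition at least 50% but not in every replicate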
CaV13 ICDI inh = Primary screen for inhibitors of IQ motif and Ca2+-dependent inactivation inhibitor domain binding in CACNA1D, Förster resonance energy transfer in living cells, …; HEK cells, CFP/YFP FRET ICDI-IQ, plate reader, 10 min; percent FRET-ratio fall versus neutral wells; inhibition, % at 12.3 µM; hit rate 0.098% among 340,000; AID 743397;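 active = mean replicate inhibition of at least 30% and at least 1% of replicates passing that level; inconclusive = only one of the two criteria is met; inactive = neither criterion is met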;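 also: 0% = median of the neutral control wells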
N-glyco inh = blocks N-linked glycosylation in D54 reporter cells. hit rate 0.23% among 360,000. D54 ERlucT glycosylation luciferase reporter, 24 h; percent of 100 nM tunicamycin response. AID 588692. reporter increase, % at 12.5 µM;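 active = mean luciferase reporter signal, scaled so untreated is 0 and the glycosylation-blocking control 100, at or above a set limit in every replicate; inconclusive = mean reaches the limit but not every replicate does; inactive = mean below the limit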;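 also: luciferase carries N-glycosylation sites so blocking glycosylation raises the light; 0% = median of neutral control wells and 100% = median of 100 nM tunicamycin wells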
An asterisk follows results filed as active; ? = inconclusive; nt = no result shown; + = active, no number; ! = a repeat was not active. Rows were chosen to be rich in hits. Some 0.7% of all compounds tested hit in one or more screens of this group.

SMILES | FN deposit inh | RAD54 branch | RAD52 inh | CaV13 ICDI inh | N-glyco inh
CC(C)(C)c1nnc2sc(SCC(=O)c3ccc4c(c3)OCCO4)nn2c1=O | -1 | 1 | -1 | -2 | 40*
CCn1c2ccccc2c2cnc(N=CN(C)C)c(C#N)c21 | nt | 12 | nt | -1 | -8
O=C(Nc1ccccc1F)N[C@H]1CC[C@@H](CCNC(=O)C2CCC2)O[C@H]1CO | nt | 3 | -1 | nt | nt
O=C(C[C@H]1CC[C@H]2[C@@H](COC[C@@H](O)CN2S(=O)(=O)c2ccccc2)O1)NCC1CCCCC1 | -8 | 9 | 34 | nt | nt
COc1cccc(NC(=O)Nc2ccc3c(c2)C(=O)N(C)C[C@@H](OC)[C@H](C)CN[C@@H](C)CO3)c1 | 2 | 11 | 54* | nt | nt
Cc1noc(C)c1S(=O)(=O)Nc1ccc2c(c1)CC(=O)N([C@@H](C)CO)C[C@H](C)[C@H](CN(C)S(=O)(=O)c1ccccc1)O2 | nt | -2 | -8 | nt | nt
COc1ccc(C#Cc2ccc3c(c2)[C@@H]2[C@@H](CCN2C(=O)c2ccncc2)[C@@H](CO)N3C)cc1 | -10 | 16 | 62* | nt | nt
c1ccc(N=Nc2ccc3cccccc2-3)cc1 | -15 | -3 | -15 | -7 | 26*
O=C(CCc1ccccc1)NC(=S)Nc1cccc(C(=O)O)c1 | -4 | 3 | -3 | -10 | -2
C=CCOc1ccc(C(=O)/C=C2/C(=O)Nc3ccccc32)cc1 | 7 | 0 | -11 | -19 | 11
O=[N+]([O-])c1ccc(Sc2cc[n+]([O-])c3ccccc23)c([N+](=O)[O-])c1 | -3 | 2 | -8 | -2 | 28*
Cc1ccc2[nH]c3ccccc3c(=O)c2c1 | -4 | 17 | -5 | 34* | 4
COc1cc(CN2C[C@@H]3N[C@H](C2)C3c2ccc(-c3cncnc3)cc2)cc(OC)c1 (stereo partly drawn) | 2 | nt | nt | nt | nt
O=C(NCCCN1CCOCC1)c1ccc2c(c1)N(Cc1ccccc1)C(=O)c1ccccc1S2 | 4 | -1 | -20 | -5 | 0
CCCCn1nc(NC(=O)c2cccs2)c2cc3cc(OC)ccc3nc21 | nt | -1 | nt | 54* | 9
C[C@@H]1CC=CC[C@@H](c2cccc(Cl)c2)NC(=O)[C@@H](C)N(C)C(=O)c2ccccc2O1 (mixture of isomers) | 5 | nt | nt | nt | nt
COc1cc(Cn2c3ccc(NC(=O)CCc4ccccc4)cc3c(=O)n2C)ccc1F | -9 | -5 | -25 | -6 | 21
Cc1cc(Cl)ccc1OCCCC(=O)NO | nt | -13 | nt | -6 | 81*
O=S(=O)(c1ccccc1F)N1CC[C@@H]2[C@H]1c1cc(-c3ccccc3)ccc1N[C@@H]2CO | -2 | -5 | 16 | nt | nt
CO[C@H]1CN(C)C(=O)c2cc(NC(=O)Nc3cccc(F)c3)ccc2OC[C@@H](C)N(C(C)=O)C[C@H]1C | 11 | 2 | -5 | nt | nt
Cc1cccc(-n2ncc3c(NC(C)C)ncnc32)c1 | 31* | 9 | -4 | -3 | -11
O=S(=O)(c1ccccc1F)N1CC[C@@H]2[C@H](CO)Nc3ccc(-c4ccc(F)cc4)cc3[C@@H]21 | 8 | 10 | 3 | nt | nt
COCC(=O)Nc1ccc2c(c1)OC[C@@H](C)N(C(=O)NC(C)C)C[C@H](C)[C@@H](OC)CN(C)C2=O | -12 | nt | nt | nt | nt
O=S(=O)(c1ccccc1)N1CCCCN2[C@H](C1)[C@H](c1ccc(-c3ccccc3F)cc1)[C@@H]2CO | nt | 6 | -3 | nt | nt
CCOc1cc(S(=O)(=O)NCc2ccc(OC)cc2)c(OCC)cc1-n1cnnn1 | -1 | 1 | nt | -2 | 30*
SMILES | FN deposit inh | RAD54 branch | RAD52 inh | CaV13 ICDI inh | N-glyco inh
Cc1cc(N2CCN(c3ccc([N+](=O)[O-])c4cccnc34)CC2)c2ccccc2n1 | nt | nt | nt | nt | 105*
Cc1ccc(S(=O)(=O)N2C[C@@H](O)COC[C@@H]3O[C@@H](CC(=O)NCC4CCCCC4)CC[C@H]32)cc1 | -13 | 7 | 60* | nt | nt
COc1ccc(NC(=O)Nc2ccc3c(c2)C(=O)N([C@@H](C)CO)C[C@H](C)[C@H](CN(C)Cc2ccccc2)OCCCC[C@H](C)O3)cc1 | 5 | 3 | 57* | nt | nt
C[C@H](CO)N1C[C@H](C)[C@@H](CN(C)C(=O)Cc2ccccn2)Oc2ncc(-c3cncnc3)cc2C1=O | 6 | -5 | 16 | nt | nt
Cc1ccc2nc(-c3ccc(SCC(=O)Nc4nnc(C)s4)nc3)[nH]c2c1 | nt | nt | nt | -9 | 102*
Cc1cc(=O)n(C)c2ccccc12 | -8 | nt | -10 | -2 | 4
COc1ccc(NC(=O)N2C[C@@H]3N[C@H](C2)C3c2ccc(-c3cccc(OC)c3)cc2)cc1 (stereo partly drawn) | 6 | nt | 54*! | nt | nt
Cc1cc(NC(=O)CSc2nc3sc(C)c(C)c3c(=O)n2C2CCCC2)no1 | nt | 6 | -3 | -8 | 27*
COc1cc(F)ccc1-c1csc(C(NC(C)=O)c2ccc(F)c(F)c2)n1 (stereo not drawn) | -5 | 5 | -9 | -11 | 42*
C[C@@H]1CN([C@@H](C)CO)S(=O)(=O)c2ccc(C#Cc3ccc(F)cc3)cc2O[C@H]1CN(C)C(=O)CN(C)C | 12 | 12 | 55* | nt | nt
NC(=O)N=Nc1c2[nH]c3ccccc3nc-2c2ccccc12 | 18 | ? | -11 | -4 | 94*
COc1ccc2c(-c3cc4ccc(OCc5ccc(F)cc5)cc4oc3=O)cc(=O)oc2c1 | -1 | nt | -15 | -14 | 37*
CCn1c2ccccc2c2cc(NC(=O)c3cc(OC)cc(OC)c3)ccc21 | -11 | nt | -20 | -16 | 9
C/C=C/c1ccc(C2[C@@H]3CN(C(=O)Nc4ccccc4F)C[C@H]2N3)cc1 (stereo partly drawn) | -6 | nt | nt | nt | nt
COc1ccc(-c2cc3ccccc3oc2=O)cc1NC(=S)NC(=O)c1ccc2c(c1)OCCO2 | 4 | 16 | nt | -4 | 70*
CC(C)C(=O)Nc1ccc2c(c1)C(=O)N(C)[C@@H]1CC[C@H](CC(=O)Nc3ccccc3)O[C@H]1CO2 | -7 | 2 | 3 | nt | nt
C[C@@H](NC(=O)C[C@H]1CC[C@H]2[C@@H](COC[C@H](O)CN2C(=O)Nc2ccccc2)O1)c1ccccc1 | -7 | 1 | 3 | nt | nt
CC(=O)c1cccc(-c2cnc3c(NC=O)cc(-c4ccccc4)cn23)c1 | 19 | 3 | -85 | -3 | 3
COc1cccc(-c2ccc(C3[C@@H]4CN(S(=O)(=O)c5ccccc5C)C[C@H]3N4)cc2)c1 (stereo partly drawn) | 2 | nt | 73*! | nt | nt
CN(C)CC#Cc1ccc([C@H]2[C@@H](CO)N3CCCCN(C(=O)Nc4ccccc4F)C[C@H]23)cc1 | nt | -4 | 70* | nt | nt

Compound activity as filed in PubChem.
